Measured values: ChEMBL document CHEMBL2177069, “Novel peptidomimetic compounds containing redox active chalcogens and quinones as potential anticancer agents” (Eur J Med Chem, 2012)
Calls of active or inactive are those of the source. The calls are words filed in the database; no cut-off is given here.

Assays:
Saccharomyces cerevisiae [1] = test: Growth inhibition of UFD2-deficient Saccharomyces cerevisiae YDL190C mutant at 20 ug/disc after 24 to 48 hrs by agar diffusion assay; type: functional; conditions: read-out: DIZ
Procedure, shortened: (§1)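 S. cerevisiae deletion mutants or wild type grown on YPD, seeded into liquid agar medium at an optical density of 0.1. 6 mm paper discs soaked with methanolic compound solution were placed on the plates and incubated at 30 °C. Growth was checked after 1 and 2 days, and the inhibition zone diameter was recorded in mm.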

Saccharomyces cerevisiae [2] = test: Growth inhibition of COX17-deficient Saccharomyces cerevisiae YLL009C mutant at 20 ug/disc after 24 to 48 hrs by agar diffusion assay; type: functional; conditions: read-out: DIZ; procedure, shortened: as §1
Saccharomyces cerevisiae [3] = test: Growth inhibition of RCK1-deficient Saccharomyces cerevisiae YGL158W mutant at 20 ug/disc after 24 to 48 hrs by agar diffusion assay; type: functional; conditions: read-out: DIZ; procedure, shortened: as §1
Saccharomyces cerevisiae [4] = test: Growth inhibition of WSC4-deficient Saccharomyces cerevisiae YHL028W mutant at 20 ug/disc 24 to 48 hrs by agar diffusion assay; type: functional; conditions: read-out: DIZ; procedure, shortened: as §1
Saccharomyces cerevisiae [5] = test: Growth inhibition of SOD1-deficient Saccharomyces cerevisiae YJR104C mutant at 20 ug/disc after 24 to 48 hrs by agar diffusion assay; type: functional; conditions: read-out: DIZ; procedure, shortened: as §1
Saccharomyces cerevisiae [6] = test: Growth inhibition of wild type Saccharomyces cerevisiae BY4741 at 20 ug/disc after 24 to 48 hrs by agar diffusion assay; type: functional; conditions: read-out: DIZ; procedure, shortened: as §1
PtK2 [7] = test: Induction of oxidative stress in potoroo PtK2 cells assessed as change in microtubular network after 24 hrs by immunofluorescence microscopic analysis; type: functional, cell-based; conditions: Potorous tridactylus
Procedure, shortened: (§2)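 PtK2 cells were grown on coverslips and treated once semi-confluent, for 24 h. Cells were fixed with 3.7% paraformaldehyde followed by 0.1% Triton X-100, or with cold methanol/acetone 50:50. Primary and secondary antibodies were applied for 45 min each: anti-GRP94 for ER, anti-α-tubulin. Actin was stained with phalloidin and nuclei with DAPI. Imaging was by fluorescence microscopy with a CCD camera.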

PtK2 [8] = test: Induction of oxidative stress in potoroo PtK2 cells assessed as reduction in actin stress fibres after 24 hrs by immunofluorescence microscopic analysis; type: functional, cell-based; conditions: Potorous tridactylus; procedure, shortened: as §2
PtK2 [9] = test: Induction of oxidative stress in potoroo PtK2 cells assessed as reduction in cell adhesion after 24 hrs by immunofluorescence microscopic analysis; type: functional, cell-based; conditions: Potorous tridactylus; procedure, shortened: as §2
PtK2 [10] = test: Induction of oxidative stress in potoroo PtK2 cells assessed as hole in the endoplasmic reticulum after 24 hrs by immunofluorescence microscopic analysis; type: functional, cell-based; conditions: Potorous tridactylus; procedure, shortened: as §2
PtK2 [11] = test: Induction of oxidative stress in potoroo PtK2 cells assessed as change in cell morphology after 24 hrs by immunofluorescence microscopic analysis; type: functional, cell-based; conditions: Potorous tridactylus; procedure, shortened: as §2
[12] = Cytotoxicity against human PHF cells after 24 hrs by MTT assay; type: cell-based
Procedure, shortened: (§3)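 MTT assay. Cells were seeded at 50,000 cells/mL in medium with 10% fetal calf serum and grown for two days at 37 °C, 10% CO2. Serial dilutions of compound were then added for 24 h. MTT was added (final 0.5 mg/mL) for 2 h, and the formazan was pelleted, washed, dissolved in isopropanol with 0.4% HCl and read at 590 nm. IC50 is the concentration giving 50% of untreated-control absorbance, taken from dose-response curves; mean of two parallel experiments.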

HUVEC = test: Cytotoxicity against human HUVEC cells after 24 hrs by MTT assay; type: cell-based; procedure, shortened: as §3
A-431 = test: Cytotoxicity against human A431 cells after 24 hrs by MTT assay; type: functional, cell-based; conditions: A-431, 24 h; procedure, shortened: as §3
MCF7 = test: Cytotoxicity against human MCF7 cells after 24 hrs by MTT assay; type: functional, cell-based; conditions: MCF7, 24 h; procedure, shortened: as §3
Hs-578T = test: Cytotoxicity against human Hs578T cells; type: functional
PC-3 = test: Cytotoxicity against human PC3 cells; type: functional
SN12C = test: Cytotoxicity against human SN12C cells; type: functional
RXF 393 = test: Cytotoxicity against human RXF393 cells; type: functional
CAKI-1 = test: Cytotoxicity against human Caki1 cells; type: functional
ACHN = test: Cytotoxicity against human ACHN cells; type: functional
OVCAR-5 = test: Cytotoxicity against human OVCAR5 cells; type: functional
IGROV-1 = test: Cytotoxicity against human IGROV1 cells; type: functional
UACC-62 = test: Cytotoxicity against human UACC62 cells; type: functional
UACC-257 = test: Cytotoxicity against human UACC257 cells; type: functional
SK-MEL-5 = test: Cytotoxicity against human SK-MEL-5 cells; type: functional
SK-MEL-28 = test: Cytotoxicity against human SK-MEL-28 cells; type: functional
MDA-MB-435 = test: Cytotoxicity against human MDA-MB-435 cells; type: functional
SNB-19 = test: Cytotoxicity against human SNB19 cells; type: functional
SF-268 = test: Cytotoxicity against human SF268 cells; type: functional
HT-29 = test: Cytotoxicity against human HT-29 cells; type: functional
HCT-116 = test: Cytotoxicity against human HCT116 cells; type: functional
COLO 205 = test: Cytotoxicity against human COLO205 cells; type: functional
NCI-H460 = test: Cytotoxicity against human NCI-H460 cells; type: functional
NCI-H226 = test: Cytotoxicity against human NCI-H226 cells; type: functional
EKVX = test: Cytotoxicity against human EKVX cells; type: functional
HOP-62 = test: Cytotoxicity against human HOP62 cells; type: functional
CCRF-CEM = test: Cytotoxicity against human CCRF-CEM cells; type: functional
[13] = read-out: pLC50 (the source's name) (converted)

CC1=C(SCCC(=O)OC(C[Se]C2=C(C)C(=O)c3ccccc3C2=O)C(=O)NCCCCCC(=O)OCc2ccccc2)C(=O)c2ccccc2C1=O (centres undefined)
zone of inhibition at 20 µg/disc (Saccharomyces cerevisiae [1]): 0 mm | zone of inhibition at 20 µg/disc (Saccharomyces cerevisiae [2]): 11 mm | zone of inhibition at 20 µg/disc (Saccharomyces cerevisiae [3]): 10 mm | zone of inhibition at 20 µg/disc (Saccharomyces cerevisiae [4]): 16 mm | zone of inhibition at 20 µg/disc (Saccharomyces cerevisiae [5]): 16 mm | zone of inhibition at 20 µg/disc (Saccharomyces cerevisiae [6]): 0 mm | Activity (PtK2 [7]): inactive | Activity (PtK2 [8]): Active | Activity (PtK2 [9]): Active | Activity (PtK2 [10]): Active | Activity (PtK2 [11]): Active | IC50 [12]: 5 µM | IC50 (HUVEC): 7 µM | IC50 (A-431): 6 µM | IC50 (MCF7): 10 µM | GI50 (Hs-578T): 7.59 µM | LC50 (Hs-578T): > 100 µM | TGI (Hs-578T; read-out: pTGI (converted)): > 100 µM | GI50 (PC-3): 2.57 µM | LC50 (PC-3): 55 µM | TGI (PC-3; read-out: pTGI (converted)): 9.12 µM | GI50 (SN12C): 4.68 µM | LC50 (SN12C): 57.5 µM | TGI (SN12C; read-out: pTGI (converted)): 16.6 µM | GI50 (RXF 393): 14.8 µM | LC50 (RXF 393): 53.7 µM | TGI (RXF 393; read-out: pTGI (converted)): 28.2 µM | GI50 (CAKI-1): 6.92 µM | LC50 (CAKI-1): 51.3 µM | TGI (CAKI-1; read-out: pTGI (converted)): 21.4 µM | GI50 (ACHN): 12 µM | LC50 (ACHN): 63.1 µM | TGI (ACHN; read-out: pTGI (converted)): 27.5 µM | GI50 (OVCAR-5): 5.01 µM | LC50 (OVCAR-5): 61.7 µM | TGI (OVCAR-5; read-out: pTGI (converted)): 18.6 µM | GI50 (IGROV-1): 2.14 µM | LC50 (concentration killing 50% of cells) (IGROV-1): 53.7 µM | TGI (IGROV-1; read-out: pTGI (converted)): 14.5 µM | GI50 (UACC-62): 8.13 µM | LC50 (UACC-62): 46.8 µM | TGI (UACC-62; read-out: pTGI (converted)): 20.9 µM | GI50 (UACC-257): 3.47 µM | LC50 (UACC-257): 34.7 µM | TGI (UACC-257; read-out: pTGI (converted)): 10 µM | GI50 (SK-MEL-5): 3.8 µM | LC50 (SK-MEL-5): 39.8 µM | TGI (SK-MEL-5; read-out: pTGI (converted)): 14.8 µM | GI50 (SK-MEL-28): 11.7 µM | LC50 (SK-MEL-28): 51.3 µM | TGI (SK-MEL-28; read-out: pTGI (converted)): 24.5 µM | GI50 (MDA-MB-435): 2.14 µM | LC50 (MDA-MB-435): 49 µM | TGI (MDA-MB-435; read-out: pTGI (converted)): 12.9 µM | GI50 (SNB-19): 3.8 µM | LC50 (SNB-19): 40.7 µM | TGI (SNB-19; read-out: pTGI (converted)): 14.1 µM | GI50 (SF-268): 7.41 µM | LC50 (SF-268): 44.7 µM | TGI (SF-268; read-out: pTGI (converted)): 20 µM | GI50 (HT-29): 3.55 µM | LC50 (HT-29): 83.2 µM | TGI (HT-29; read-out: pTGI (converted)): 20.9 µM | GI50 (HCT-116): 2 µM | LC50 (HCT-116): 11.7 µM | TGI (HCT-116; read-out: pTGI (converted)): 4.57 µM | GI50 (COLO 205): 7.94 µM | CC50 (COLO 205; [13]): 56.2 µM | TGI (COLO 205; read-out: pTGI (converted)): 22.4 µM | GI50 (NCI-H460): 1.91 µM | LC50 (NCI-H460): 14.1 µM | TGI (NCI-H460; read-out: pTGI (converted)): 4.57 µM | GI50 (NCI-H226): 19.5 µM | CC50 (NCI-H226; [13]): > 100 µM | TGI (NCI-H226; read-out: pTGI (converted)): 51.3 µM | GI50 (EKVX): 3.63 µM | LC50 (EKVX): 58.9 µM | TGI (EKVX; read-out: pTGI (converted)): 17.8 µM | GI50 (HOP-62): 3.8 µM | LC50 (HOP-62): 39.8 µM | TGI (HOP-62; read-out: pTGI (converted)): 14.5 µM | GI50 (CCRF-CEM): 2.82 µM | LC50 (CCRF-CEM): > 100 µM | TGI (CCRF-CEM; read-out: pTGI): > 100 µM
